Screens from PubChem.
Rows were chosen to be rich in hits. Some 2.1% of all compounds tested hit in one or more screens of this group.
PABP1 MLLE inh = blocks PAM2 peptide binding to the PABP1 MLLE domain; P11940; GST-MLLE / FITC-PAM2 fluorescence polarization; inhibition, % at 20 µM; actives 0.36% (n = 360,000); in the data active means inhibition above about 35%, passing the limit was not always enough;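 further: plate controls were DMSO wells with GST-MLLE for no effect and wells lacking GST-MLLE protein for full effect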
NS3 helicase inh = blocks Hepatitis C virus NS3 helicase unwinding. NS3 helicase DNA unwinding, Cy5 molecular beacon fluorescence. inhibition, % at 10.9 µM. actives 0.56% (n = 290,000). AID 1800;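 active means inhibition above the mean of all tested compounds plus 3 SD, set per campaign, cut at about 35% in these data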;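 further: 0% = DMSO wells and 100% = thioflavine S control wells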
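Control set: DMSO versus 110 µM thioflavine S; Material: NS3 helicase fragment of HCV; Measured by: Cy5 fluorescence at 0 and 60 min, beacon hairpin quenching; Read-out basis: percent inhibition from t60/t0 fluorescence ratio; Times: reaction time 60 min, 25 °C; Repeats: single replicate; Compound dosing: single dose, 10.9 µM nominal final, DMSO 0.8% final.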
PABP polyA inh = blocks human PABP binding to poly(A) RNA; P11940; fluorescence polarization; inhibition, % at 35 µM; actives 1% (n = 290,000); AID 2014;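 further: calls also rest on retests at 20 µM and on dose response follow-up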
ZTA counter = counter-screen for EBNA-1 inhibitors: inhibitors of Epstein-Barr virus ZTA; ZTA-DNA binding, fluorescence polarization; inhibition, % at 11 µM; actives 0.15% (n = 320,000); AID 2234; in the data active means inhibition above about 33%
Target sequence (P03206 whole entry, looked up): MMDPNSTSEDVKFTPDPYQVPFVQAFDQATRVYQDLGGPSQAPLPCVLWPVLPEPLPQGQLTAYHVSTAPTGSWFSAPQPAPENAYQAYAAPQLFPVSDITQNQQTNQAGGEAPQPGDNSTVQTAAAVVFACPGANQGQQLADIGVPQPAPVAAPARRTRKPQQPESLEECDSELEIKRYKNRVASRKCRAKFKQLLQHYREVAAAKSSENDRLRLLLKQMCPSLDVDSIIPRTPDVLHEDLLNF
EBNA-1 inh = blocks EBNA-1 binding to DNA | AID 1950 | EBNA-1 DNA binding, fluorescence polarization | actives 0.34% (n = 300,000) | inhibition, % at 14.8 µM; in the data active means inhibition above about 28%
eIF4H inh = inhibitors of RNA binding by human eIF4H; Q15056; AID 2012; actives 0.94% (n = 290,000); eIF4H fluorescence polarization binding assay; inhibition, % at 35 µM;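 further: calls also rest on retests at 20 µM and on dose response follow-up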
The depositor's hits bear a star. Unless noted, how the calls were made is not given here.

Screening Cc1ccc(-c2nc3cnccn3c2Nc2c(C)cccc2C)o1 returned PABP1 MLLE inh 39.2*, NS3 helicase inh 1.9, PABP polyA inh 15.4, ZTA counter 3.1, EBNA-1 inh -1.1 and eIF4H inh 9.8.
For NC(N)=NC(=S)Nc1ccc(Cl)cc1 the results were PABP1 MLLE inh 44.5*, NS3 helicase inh -28.8, PABP polyA inh 3.7 and eIF4H inh -4.9.
For CCOC(=O)c1ccccc1NC(=O)c1ccc2nc[nH]c2c1 the results were PABP1 MLLE inh -7.2, NS3 helicase inh -4.6, PABP polyA inh 10.6, ZTA counter -12.6, EBNA-1 inh -11.8 and eIF4H inh 9.8.
Cc1ccc(NC(=S)N(C)Cc2cn(C)c3ccccc23)cc1 was read as PABP1 MLLE inh -47.5, NS3 helicase inh -10.2, PABP polyA inh 4.2, ZTA counter -1.3, EBNA-1 inh 6.0 and eIF4H inh -3.6.
`COc1ccc(C(=O)NC2(C(F)(F)F)N=C3SCCN3C2=O)cc1` (configuration not stated) gave PABP1 MLLE inh 40.3*, NS3 helicase inh 7.3, PABP polyA inh 2.6, ZTA counter 3.6, EBNA-1 inh 5.3 and eIF4H inh -1.9.
`COCCCNC(=O)/C(C#N)=c1\s/c(=C\c2ccccc2OC(F)F)c(=O)n1CCCOC` gave PABP1 MLLE inh -8.1, NS3 helicase inh -6.3, PABP polyA inh 9.5, ZTA counter -5.9, EBNA-1 inh 4.7 and eIF4H inh 54.7*.
`Cc1ccc(OCC(=O)Sc2ccc(C)cc2)cc1` gave PABP1 MLLE inh 25.4, NS3 helicase inh 1.3, PABP polyA inh -7.0, ZTA counter -18.8, EBNA-1 inh -11.9 and eIF4H inh -0.8.
CCN(CC)c1ccc(N=Cc2cc(Br)ccc2O)cc1 was read as PABP1 MLLE inh -55.0, NS3 helicase inh 27.4, PABP polyA inh -6.1, ZTA counter 184.4*, EBNA-1 inh 126.0* and eIF4H inh -7.4.
COc1cc(C2C(C#N)=C(N)N(c3cccnc3)C3=C2C(=O)CCC3)ccc1O (configuration not stated) was read as PABP1 MLLE inh -0.4, NS3 helicase inh -4.2, PABP polyA inh 70.5*, ZTA counter -12.1, EBNA-1 inh 5.0 and eIF4H inh 51.0*.
CN(C)/C=N/S(=O)(=O)c1ccc(Cl)cc1 was read as PABP1 MLLE inh 10.7, NS3 helicase inh 6.2, PABP polyA inh 30.6, ZTA counter -6.6, EBNA-1 inh 5.3 and eIF4H inh 5.7.
Screening CCCCOC(=O)C(C#N)c1nc2ccccc2nc1N1CCN(Cc2ccc3c(c2)OCO3)CC1 (configuration not stated) returned PABP1 MLLE inh 0.9, NS3 helicase inh -4.3, PABP polyA inh 85.2*, ZTA counter -0.8, EBNA-1 inh 2.9 and eIF4H inh 53.9*.
Screening COc1ccc(NC(=O)C(c2ccc(C)cc2)N(C)C(=O)c2cnccn2)cc1 (configuration not stated) returned PABP1 MLLE inh 6.0, NS3 helicase inh 1.8, PABP polyA inh 1.3, ZTA counter 5.1, EBNA-1 inh -10.6 and eIF4H inh 6.3.
Screening COc1ccc(C(=O)CSc2nnc(-c3cc(C)on3)o2)cc1 returned PABP1 MLLE inh -7.0, NS3 helicase inh 6.8, PABP polyA inh -3.7, ZTA counter -0.8, EBNA-1 inh -9.7 and eIF4H inh 1.2.
Screening O=C(CCN1C(=O)/C(=C/c2ccc(Cl)cc2)SC1=S)Nc1cccc(C(=O)O)c1 returned PABP1 MLLE inh 9.8, NS3 helicase inh 20.7, PABP polyA inh 1.3, ZTA counter 2.0, EBNA-1 inh 2.2 and eIF4H inh 16.4.
Cc1cc(C)cc(NC(=O)COC(=O)c2cc(=O)[nH]c(=O)[nH]2)c1 was read as PABP1 MLLE inh 9.3, NS3 helicase inh 13.9, PABP polyA inh -2.1, ZTA counter -7.7, EBNA-1 inh 5.5 and eIF4H inh -5.7.
Screening O=C(COc1ccc(C(=S)N2CCOCC2)cc1Cl)Nc1ccccc1Cl returned PABP1 MLLE inh 40.6*, NS3 helicase inh -21.9, PABP polyA inh -12.9, ZTA counter 12.9, EBNA-1 inh 0.6 and eIF4H inh 8.9.
Screening CCNC(=S)N1N=C2c3ccccc3CCC2C1c1ccc(F)cc1 (configuration not stated) returned PABP1 MLLE inh -52.8, NS3 helicase inh 1.2, PABP polyA inh -7.5, ZTA counter 4.9, EBNA-1 inh 11.2 and eIF4H inh -2.7.
`COc1ccccc1C(=O)NCCn1ccc2ccccc21` gave PABP1 MLLE inh 42.6*, NS3 helicase inh -0.1, PABP polyA inh -7.8, ZTA counter 2.0, EBNA-1 inh -7.0 and eIF4H inh -10.5.
Screening Nc1c(/C=C2/C=CC(=O)C(O)=C2)c(=O)nc2sc(CC(=O)N3CCOCC3)nn12 returned PABP1 MLLE inh -39.8.
Screening CC(C)(C)NC(=O)Cn1nnc(-c2cccs2)n1 returned PABP1 MLLE inh 12.1, NS3 helicase inh -2.0, PABP polyA inh active, ZTA counter 6.4, EBNA-1 inh 6.5 and eIF4H inh 65.4*.
`Cc1cc(/C=N/NC(=O)COc2cccc3cccnc23)c(C)n1-c1ccc(O)cc1` gave PABP1 MLLE inh 7.4, NS3 helicase inh -1.1, PABP polyA inh active, ZTA counter -10.1, EBNA-1 inh 6.6 and eIF4H inh 59.8.
Screening COc1ccc(/C=C2/NC(=O)N(Cc3ccccc3F)C2=O)cc1OC returned PABP1 MLLE inh -3.2, NS3 helicase inh 2.7, PABP polyA inh 76.2*, ZTA counter -4.6, EBNA-1 inh -20.5 and eIF4H inh inconclusive.
`Oc1ccc2ccccc2c1C1Nc2cccc3cccc(c23)N1` gave PABP1 MLLE inh -9.9, NS3 helicase inh -2.7, PABP polyA inh 50.5*, ZTA counter -22.7, EBNA-1 inh 8.4 and eIF4H inh 76.6*.
O=C1NC(=S)N/C1=C/c1ccc2c(c1)OCO2 was read as PABP1 MLLE inh -23.6, NS3 helicase inh 11.9, PABP polyA inh 71.5*, ZTA counter 7.3, EBNA-1 inh 4.7 and eIF4H inh 56.1.
O=C(CSc1nnc(-c2cccs2)o1)NCc1ccco1 was read as PABP1 MLLE inh 0.1, NS3 helicase inh -2.1, PABP polyA inh 48.9, ZTA counter 4.5, EBNA-1 inh -1.4 and eIF4H inh -5.8.
For COc1cccc(N2CCN(CC(=O)NC(=O)NCc3ccco3)CC2)c1 the results were PABP1 MLLE inh -16.0, NS3 helicase inh 6.8, PABP polyA inh active, ZTA counter 8.3, EBNA-1 inh -8.6 and eIF4H inh 88.3.
Screening CC(C)CSC1=NSC2=NC(=O)/C(=C\c3coc4ccccc4c3=O)C(=N)N12 returned PABP1 MLLE inh inactive, NS3 helicase inh 32.6, PABP polyA inh -7.1, ZTA counter 0.0, EBNA-1 inh 4.7 and eIF4H inh inconclusive.
